The source made the active and inactive calls. The rule behind the calls is not given here.
Test system: Mus musculus
Assay: Compound was tested for antileukemic activity in P388 leukemia mice when administered a dose of 100 mg/kg/day; IA means inactive
Format: functional, organism-based
Method in brief: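 BDF1 male mice, eight per group, implanted ip with 10⁶ P388 leukemia cells. Drug given ip in 0.5 mL saline. Schedules varied between groups; the 100 mg/kg/day regimen was dosed qd 1-9.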

**Q.** `Nc1ncnc2c1ncn2[C@@H]1C[C@H](CO)[C@@H](O)[C@H]1O` was tested. Which Activity did it give?
**A.** inactive

— ChEMBL document CHEMBL1122622, “Carbocyclic analogues of xylofuranosylpurine nucleosides. Synthesis and antitumor activity” (J Med Chem, 1984)
